# Most compounds without a hit are left out; they make up all but 3.5% or so of the library.
# MrgX1 antagonist: human MrgX1 receptor antagonism, primary screen; Q96LB2; MRGX1-HEK293 calcium flux, Fluo-4, BAM8-22 antagonism; hits give low values; B-score at 10 µM; AID 588676; 1.3% of 310,000 active;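 active = calcium-response B-score plate-corrected more than 3 library SD below zero, starting fluorescence within 5 deviations, no agonist response on first addition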;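 note: peak minus trough fluorescence over baseline after final BAM8-22 challenge near maximal dose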
# Target sequence (Q96LB2 whole entry, looked up): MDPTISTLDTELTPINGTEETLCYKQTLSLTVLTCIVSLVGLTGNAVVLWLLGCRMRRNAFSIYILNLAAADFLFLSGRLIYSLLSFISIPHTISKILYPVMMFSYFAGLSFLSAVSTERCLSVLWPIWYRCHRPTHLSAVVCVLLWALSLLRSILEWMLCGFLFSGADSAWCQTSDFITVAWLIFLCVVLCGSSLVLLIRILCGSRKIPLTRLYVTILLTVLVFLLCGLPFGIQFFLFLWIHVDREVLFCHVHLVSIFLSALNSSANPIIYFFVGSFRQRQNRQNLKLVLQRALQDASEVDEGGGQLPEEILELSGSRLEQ
# RGS4 act: potentiators or activators of RGS4; HEK293 M3R/inducible RGS4, carbachol calcium flux Fluo4; hits give low values; B-score at 10 µM; 0.92% of 310,000 active; AID 463111;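 active = B-score of the integrated calcium signal more than 4 SD below the library mean, with starting fluorescence not abnormally high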;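 note: negative B-score means reduced calcium response which marks RGS4 activation or potentiation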
#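 Material: Inducible-RGS4 HEK293 cells carrying M3 receptor; also added: carbachol at ECmax as muscarinic agonist stimulus; incubation: compound preincubation 20 min at room temperature before agonist; signal: Fluo4-AM (2 µM) calcium-flux fluorescence, kinetic read; measure: integrated calcium ratio converted to B score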
# MrgX1 PAM: allosterically activates human MrgX1 receptor signaling | B-score at 10 µM | MrgX1-HEK293, Fluo-4 calcium flux, FDSS; hits give high values | Q96LB2 | 0.63% of 310,000 active;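 active = plate-corrected calcium response at least 3 library SD above typical, normal starting fluorescence, not activating the receptor alone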;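 note: compound read alongside a low EC10 to EC30 dose of BAM8-22 agonist; peak minus trough fluorescence over baseline measured at the second addition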
# RGS4 block: human RGS4 inhibition. HEK293 M3R/RGS4 inducible, Fluo-4 calcium flux; hits give high values; triggered by carbachol at its EC20. B-score at 10 µM. 0.45% of 310,000 active. AID 463165;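 active = B-score, a plate-corrected calcium signal, over three deviations above library mean, with baseline fluorescence within five deviations of library mean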;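 note: RGS4 expression induced by doxycycline in cells with stable M3 receptor; B-score is computed from the integrated fluorescence ratio over baseline after carbachol; higher B-score means a larger calcium signal and so more RGS4 inhibition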
# Target sequence (P49798 whole entry, looked up): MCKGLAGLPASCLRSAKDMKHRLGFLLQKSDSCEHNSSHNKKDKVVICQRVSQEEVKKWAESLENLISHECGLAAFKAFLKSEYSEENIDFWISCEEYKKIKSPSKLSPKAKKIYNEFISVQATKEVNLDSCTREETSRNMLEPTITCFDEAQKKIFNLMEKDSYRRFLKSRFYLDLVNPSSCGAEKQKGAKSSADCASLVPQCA
# MrgX1 agonist: agonists of human MrgX1 receptor | MrgX1-HEK293 cells, Fluo-4 calcium fluorescence, agonist mode; hits give high values | 0.44% of 310,000 active | B-score at 10 µM | AID 588627;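 active = calcium response B-score plate-corrected fluorescence ratio at least 3 library SD, with starting fluorescence B-score inside 5 SD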
#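 System – MrgX1-expressing HEK293 cells · Incubation – cells plated overnight, dye loaded 0.5 h 37 °C, 0.5 h room temperature · Technique – kinetic Fluo-4 NW fluorescence of intracellular calcium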
# MrgX1 ant reconf: human MrgX1 receptor antagonism, re-confirmation screen | MrgX1-HEK293, BAM8-22 calcium flux, Fluo-4; hits give low values | remaining BAM8-22 calcium response % of control (hits give low values), % at 10 µM | shares compounds with MrgX1 antagonist | 19% of 2,300 active;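 active = remaining agonist calcium response no higher than 100% minus 3 SD of agonist-only control wells, with starting fluorescence near control levels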;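 note: agonist BAM8-22 given at a near maximal EC90 to ECmax level; peak minus minimum fluorescence divided by baseline after agonist addition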
# HEK293 Ca flux: activity in parental HEK293 cells lacking MrgX1; shares compounds with MrgX1 antagonist; Fluo-4 calcium fluorescence, FDSS; fluorescence ratio F(max-min)/F0 at 10 µM; 2% of 4,000 active; AID 624111;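 active = duplicate-averaged calcium fluorescence ratio at least three times the standard deviation of buffer wells, a nonspecific response in parental cells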
# HEK293 Ca counter: activity in parental HEK293 cells without MrgX1; parental HEK293 calcium flux, Fluo-4 fluorescence ratio; hits give high values; AID 624114; 0.4% of 4,000 active; shares compounds with MrgX1 antagonist; fluorescence ratio F(max-min)/F0 at 10 µM;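 active = calcium fluorescence ratio, averaged over duplicates, at least 3 SD of the buffer-well ratio, meaning a nonspecific response in receptor-free cells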;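 note: untransfected parental HEK293 lacking MrgX1 used as counterscreen for MrgX1 allosteric activators; fluorescence change taken during the second addition on a kinetic imager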
# HEK293 Ca cntr2: counter-screen for MrgX1 activators: effect in parental HEK293 cells; shares compounds with MrgX1 antagonist; Fluo-4 calcium fluorescence (FDSS); hits give high values; fluorescence ratio F(max-min)/F0 at 10 µM; 8.7% of 4,000 active; AID 624115;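 active = calcium fluorescence ratio at least three times the spread of buffer wells, meaning a non-specific response in parental cells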
# A number is an active result; . = inactive; / = not tested or not shown.
SMILES,MrgX1 antagonist,RGS4 act,MrgX1 PAM,RGS4 block,MrgX1 agonist,MrgX1 ant reconf,HEK293 Ca flux,HEK293 Ca counter,HEK293 Ca cntr2
Cc1cccc2sc(NC(=O)c3ccc(Cl)s3)nc12,-7.13,.,.,.,.,.,.,.,.
COc1cccc(NC(=O)C2CCCN2C(=O)Nc2cccc(F)c2)c1 (configuration not stated),-4.9,.,.,.,.,.,.,.,.
O=C(Nc1nnc(-c2ccccn2)o1)c1cccc(Cl)c1,.,.,.,.,.,/,/,/,/
Cc1ccc(C2=NC(C)(C)N=C2SCC(=O)Nc2ccc(Cl)cc2)cc1,-5.7,.,.,.,.,.,.,.,.
CCCOc1ccc(N2C(=O)CC(N3CCC(c4nc5ccccc5o4)CC3)C2=O)cc1 (configuration not stated),.,.,.,.,.,/,/,/,/
O=C(NC12CC3CC(CC(C3)C1)C2)c1c(Cl)cccc1Cl,.,.,.,.,.,/,/,/,/
COC(=O)c1ccc(NC(=S)NCCc2cccc(C)c2)cc1,.,.,.,.,.,/,/,/,/
COCC(C)n1c(SCC(=O)NCCC2=CCCCC2)nc2ccccc2c1=O (configuration not stated),-6.61,.,.,.,.,.,.,.,.
COCc1cc(N2CCCCC2)nc(-c2ccccc2)n1,.,.,.,.,.,/,/,/,/
O=C(c1nc2ccc(Cl)cn2c1CN1CCC(O)CC1)N1CCc2ccccc2C1,-5.5,.,.,.,.,.,.,.,.
CCCC1C(C#N)=C(N)Oc2n[nH]c(C(C)(C)C)c21 (configuration not stated),-5.07,.,.,.,.,.,.,.,.
COc1ccc2[nH]c(=O)c(C(c3nnnn3CC3CCCO3)N3CCCCC3)cc2c1 (configuration not stated),.,.,.,.,.,/,/,/,/
Cc1onc(-c2ccccc2)c1CNC(=O)Nc1cccc(Cl)c1,-6.55,.,.,.,.,81.7%,.,.,.
CC(C(=O)O)N(C(=O)c1ccccc1)c1ccc(F)cc1 (configuration not stated),-5.5,.,.,.,.,81%,.,.,.
Cc1cc(NC(=O)CSc2nc(=O)n(CCCN(C)C)c3c2CCCC3)no1,.,.,.,.,.,/,/,/,/
CCOc1ccc2c(c1)C(NC(C)=O)C(=O)N2CCN1CCOCC1 (configuration not stated),-12,.,.,.,.,.,.,.,.
Cc1nn2c3c(cnc2c1-c1ccccc1)C(=O)CC(c1ccccc1)C3 (configuration not stated),-4.97,.,.,.,.,.,.,.,.
O=C(COc1ccccc1C(=O)c1cnn(-c2ccccc2)c1)Nc1ccc2ccccc2c1,.,.,.,.,.,/,/,/,/
O=C1[C@@H]2Cc3c([nH]c4ccccc34)CN2C(=O)CN1CCCCCO,.,.,.,.,.,/,/,/,/
COc1cc(-c2nnc(NC(=O)CS(=O)(=O)c3ccc(C)cc3)o2)cc(OC)c1OC,.,.,.,.,.,/,/,/,/
Cc1ccc(-c2nc3ncccn3c2Nc2ccc3c(c2)OCO3)o1,-5.4,.,.,.,.,.,.,.,.
CC(/C=C1\SC(=S)N(NC(=O)c2ccc(C)cc2)C1=O)=C\c1ccccc1,.,.,.,.,.,/,/,/,/
O=C(NC(=S)NCC1CCCO1)c1ccco1 (configuration not stated),-25.4,.,.,.,.,.,.,.,.
O=C1/C(=C\c2ccc(Br)cc2)SC(=S)N1NS(=O)(=O)c1ccccc1,.,.,.,.,.,/,/,/,/
O=C(Nc1ccc2c(c1)CN(Cc1ccccc1O)CC2)C1CCCO1 (configuration not stated),.,.,.,.,.,/,/,/,/
SMILES,MrgX1 antagonist,RGS4 act,MrgX1 PAM,RGS4 block,MrgX1 agonist,MrgX1 ant reconf,HEK293 Ca flux,HEK293 Ca counter,HEK293 Ca cntr2
Cc1ccc(CN2CCN(C(=O)c3ccncc3)CC2)cc1,-4.7,.,.,.,.,.,.,.,.
COCC(C)N1CCC(Oc2ccc(C(=O)N3CCCC3)cc2)CC1 (configuration not stated),.,.,.,.,.,/,/,/,/
COC(=O)c1ccc(NC(=S)Nc2ccc(O)cc2)cc1,.,.,.,.,.,/,/,/,/
O=C(NC1=NCCS1)c1cc(-c2ccc(F)cc2)nc2ccccc12,.,.,.,.,.,/,/,/,/
O=C(Nc1nnc(-c2ccc3c(c2)CCCC3)o1)c1ccccc1Cl,.,.,.,.,.,/,/,/,/
CN(C)c1cc(-c2ccc(Cl)cc2Cl)oc(=O)c1Cl,.,.,.,.,.,/,/,/,/
CC(Cc1cccs1)NC(=O)Nc1cccc(Cl)c1 (configuration not stated),.,.,.,.,.,/,/,/,/
Nc1nc2n(n1)C(c1ccco1)CC(c1ccc(Cl)cc1)N2 (configuration not stated),-6.33,.,.,.,.,.,.,.,.
Cc1cc2c(cc1S(=O)(=O)N1CCOCC1)NC(=O)CO2,.,.,.,.,.,/,/,/,/
Cc1ccc(NC(=O)c2ccccc2-c2ccccc2C(=O)O)cc1,-6.6,.,.,.,.,.,.,.,.
CC(C)OCCCNC(=O)c1cc(-c2cccnc2)nc2ccccc12,.,.,.,.,.,/,/,/,/
C[C@H]1CN=C(Nc2ccccc2)N1CC1CCCCC1,.,.,.,.,.,/,/,/,/
CCOC(=O)CN(c1ccccc1C)S(=O)(=O)c1ccc(Cl)cc1,.,.,.,.,.,/,/,/,/
O=C(CSc1nnc(CNC(=O)c2ccccc2)o1)NCc1ccccc1Cl,-6.59,.,.,.,.,.,.,.,.
CCN1CCN(C(=S)Nc2ccc3nc(N4CCN(CC)CC4)cc(C)c3c2)CC1,-4.9,.,.,.,.,.,.,.,.
CCN1C(=O)[C@H]2[C@@H](c3ccc(C)cc3)N3C(=O)N(c4cccc(Cl)c4)C(=O)[C@@]3(Cc3ccccc3)[C@H]2C1=O,-5.2,.,.,.,.,.,.,.,.
COc1ccc(NC(=S)N2CCCC(c3nc4ccc(C)cc4[nH]3)C2)cc1 (configuration not stated),-9.5,.,.,.,.,.,.,.,.
O=C(CN1C2CCC1CC(NC(=O)NC1CCCCC1)C2)NC1CC1 (configuration not stated),-5.5,.,.,.,.,.,.,.,.
CCOc1ccc(CCNC(=O)c2cc3c(s2)CS(=O)(=O)C3)cc1OCC,.,.,.,.,.,/,/,/,/
COc1ccc(-c2cc(C(F)(F)F)c3c(N)c(C(=O)NCCSC)sc3n2)cc1,.,.,.,.,.,/,/,/,/

# Source: PubChem
